This passage reports IC50 and Activity results from ChEMBL document CHEMBL1152933, “Synthesis and evaluation of novel 7-azaindazolyl-indolyl-maleimide derivatives as antitumor agents and protein kinase C inhibitors” (Bioorg Med Chem, 2009).

The test system of one test is K562. As to the kind of experiment: Antiproliferative activity against human K562 cells after 48 hrs by MTT assay. To be noted: K562, 48 h. The test is classed as functional, cell-based. In outline:
(§1)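 MTT assay after 48 h incubation with compound. MTT (5.0 mg/mL stock in RPMI-1640) was added and incubated a further 4 h at 37 °C. Formazan was dissolved in DMSO and absorbance read at 570 nm. IC50 is the concentration giving 50% decrease in cell growth, computed from dose-effect analysis. Triplicate wells, three independent experiments, values are means.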

A short description of test [1]: Antiproliferative activity against human ECA109 cells after 48 hrs by MTT assay. The settings on record: ECa-109, 48 h. Type of test: functional, cell-based. In a few lines:
as §1

Test [2] has as its system KB. In words: Induction of apoptosis in human KB cells assessed as increase in caspase 3/7 activity at 20 uM after 48 hrs. Type of test: functional, cell-based. In outline:
(§2)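 KB cells were cultured 48 h with 10 or 20 µM, then caspase-3/7 activity was measured with a Caspase-Glo 3/7 kit per the kit protocol and compared with control cells.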

For test [3], the system named is KB. As to the kind of experiment: Induction of apoptosis in human KB cells assessed as DNA fragmentation at 20 uM after 48 hrs by agarose gel electrophoresis. Type of test: functional, cell-based. In a few lines:
(§3)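 KB cells were treated 48 h with 10 or 20 µM, then lysed in EDTA/Tris pH 8.0/SDS/proteinase K buffer at 37 °C for 12 h, followed by RNase 1 h at 37 °C. DNA was phenol/chloroform extracted and ethanol precipitated, then run on 1.5% agarose gel with ethidium bromide and photographed for laddering.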

Test [4] relates to KB. As to the kind of experiment: Antiproliferative activity against human KB cells at 10 uM after 48 hrs by MTT assay. Type of test: functional, cell-based.
Test [5] concerns KB. In words: Induction of apoptosis in human KB cells assessed as decrease in procaspase-9 expression at 20 uM after 48 hrs by Western blotting. Type of test: functional, cell-based. In outline:
(§4)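 KB cells were treated 48 h with 10 or 20 µM, then lysed in NaCl/Tris pH 8.0/EGTA/EDTA/NaF/β-glycerophosphate/Triton/NP-40/PMSF buffer. Protein was quantified by BCA. Equal protein was run on 10–12% Tris-glycine gels and blotted. Blots were probed for JNK, Bax, Bcl-2, procaspase-9, procaspase-3 and tubulin, with HRP secondary and ECL detection. Bax/Bcl-2 ratio was derived from the blots.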

For test [6], the system named is KB. In words: Induction of apoptosis in human KB cells assessed as increase in Bax/Bcl-2 ratio at 20 uM after 48 hrs by Western blotting. Type of test: functional, cell-based. In outline: as §4
Test [7] relates to KB. In words: Induction of apoptosis in human KB cells assessed as decrease in BCL-2 expression at 20 uM after 48 hrs by Western blotting. Type of test: functional, cell-based. In outline: as §4
A short description of test [8]: Inhibition of PKC by […] assay. In outline: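 Recombinant PKC was incubated with reaction mixture containing a fluorescent PepTag PKC-specific peptide substrate at 30 °C for 30 min, then stopped by boiling. Phosphorylated (−1) and nonphosphorylated (+1) peptide were separated on 0.8% agarose in 50 mM Tris-HCl pH 8.0 at 100 V for 15 min and visualized under UV. IC50 values are means of three experiments.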

The subject of a further test is SMMC-7721. In words: Antiproliferative activity against human SMMC7721 cells after 48 hrs by MTT assay. The test is classed as functional, cell-based. The settings on record: SMMC-7721, 48 h. In a few lines: as §1
Test [9] deals with KB. In words: Induction of apoptosis in human KB cells assessed as increase in caspase 3/7 activity at 10 uM after 48 hrs. The test is classed as functional, cell-based. In a few lines: as §2
Test [10] relates to KB. In words: Antiproliferative activity against human KB cells after 48 hrs by MTT assay. Type of test: functional, cell-based. In outline:
as §1

Test [11] deals with KB. As to the kind of experiment: Induction of apoptosis in human KB cells assessed as increase in JNK expression at 20 uM after 48 hrs by Western blotting. The test is classed as functional, cell-based. In outline: as §4
Test [12] concerns KB. As to the kind of experiment: Induction of apoptosis in human KB cells assessed as DNA fragmentation at 10 uM after 48 hrs by agarose gel electrophoresis. Type of test: functional, cell-based. In a few lines:
as §3

Test [13] has as its system KB. In words: Induction of apoptosis in human KB cells assessed as decrease in procaspase-3 expression at 20 uM after 48 hrs by Western blotting. The test is classed as functional, cell-based. In a few lines: as §4
Test [14] relates to KB. As to the kind of experiment: Antiproliferative activity against human KB cells at 20 uM after 48 hrs by light microscopy.
For a further test, the system named is A549. As to the kind of experiment: Antiproliferative activity against human A549 cells after 48 hrs by MTT assay. To be noted: A549, 48 h. Type of test: functional, cell-based. In a few lines:
as §1

The source made the active and inactive calls. The rule behind the calls is not given here.

Regarding `Cn1cc(C2=C(c3nn(CCCN4CCCCC4)c4ncccc34)C(=O)N(c3ccccc3)C2=O)c2ccccc21`, the half-maximal inhibitory concentration (IC50) is 3.79 µM with K562; 12.3 µM in test [1]; above 10 µM in test [8]; 3.05 µM in the test with SMMC-7721; 5.6 µM in the test on KB [10]; 20.6 µM with A549. Moreover, the outcome with KB [2], in the test with KB [3], in the test with KB [4], with KB [5], in the test with KB [6] and in the test on KB [7] was Active. The outcome in the test with KB [9], in the test with KB [11], with KB [12], in the test with KB [13] and with KB [14] was Active.

In the case of `Cn1cc(C2=C(c3n[nH]c4ncccc34)C(=O)N(c3cccc4ccccc34)C2=O)c2ccccc21`, the IC50 was above 100 µM with K562; above 100 µM in test [1]; above 10 µM in [8]; above 100 µM in the test on SMMC-7721; above 100 µM in the test on KB [10]; above 100 µM in the test with A549.
